Compound activity from PubChem BioAssay.
RBBP9 inh: inhibitors of human serine hydrolase RBBP9; recombinant RBBP9, FP-Rh probe fluorescence polarization; inhibition, % at 7.94 µM; actives 0.2% (n = 220,000); AID 1515;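 active means inhibition above the campaign mean of all tested compounds plus 3 SD, cut at about 14% in these data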
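Test system: recombinant human RBBP9. Quantity: 2.5 µM RBBP9 dispensing solution, before mixing. Detection: FP readout at 525/598 nm. Reagent: Serine-hydrolase probe FP-Rh, 375 nM pre-mixing. Measure: % inhibition. Control set: DMSO-treated enzyme wells and wells lacking RBBP9. Buffer or medium: Tris-NaCl-Pluronic buffer, pH 8.0. Times: preincubation 30 min plus labeling 45 min at 25 °C.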
Wee1 stabilizer: human Wee1 degradation inhibition, primary screen; actives 1.2% (n = 220,000); HeLa Luc-Wee1K328M stability, luciferase luminescence; 100% = proteasome inhibitor MG132 effect; reporter increase, % at 5 µM;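 active means activation above the mean of all tested compounds plus 3 SD, set per screening run, cut at about 8.8% in these data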;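 further: cells exposed to compound for 20 h before luminescence read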
Target sequence (P30291 whole entry K328M): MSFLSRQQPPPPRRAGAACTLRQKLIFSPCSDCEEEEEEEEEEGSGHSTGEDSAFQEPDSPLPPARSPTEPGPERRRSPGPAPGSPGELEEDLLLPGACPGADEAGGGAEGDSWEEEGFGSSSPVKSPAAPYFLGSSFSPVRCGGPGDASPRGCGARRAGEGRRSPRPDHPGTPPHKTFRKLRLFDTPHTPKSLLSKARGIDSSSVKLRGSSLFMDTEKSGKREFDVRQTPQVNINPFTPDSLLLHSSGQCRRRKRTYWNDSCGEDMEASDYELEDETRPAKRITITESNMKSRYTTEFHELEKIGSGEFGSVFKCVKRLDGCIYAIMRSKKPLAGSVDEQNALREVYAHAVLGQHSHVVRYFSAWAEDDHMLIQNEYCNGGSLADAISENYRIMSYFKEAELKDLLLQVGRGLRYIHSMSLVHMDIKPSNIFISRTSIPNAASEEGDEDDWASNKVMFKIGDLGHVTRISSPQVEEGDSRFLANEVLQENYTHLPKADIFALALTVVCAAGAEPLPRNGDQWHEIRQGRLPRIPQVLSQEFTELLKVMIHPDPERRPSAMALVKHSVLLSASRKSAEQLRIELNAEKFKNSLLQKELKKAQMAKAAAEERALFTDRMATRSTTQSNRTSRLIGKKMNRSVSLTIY
zVAD death inh: L929 zVAD cell death inhibition | L929 zVAD necroptosis rescue, ATP luminescence, 24 h; with zVAD 60 µM | actives 0.38% (n = 220,000) | AID 1377 | viability rescue, % at 10 µM;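 active means activation, scaled between plate controls, above about 75%, limit read from the data; inactive means activation under that limit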
Pf gamet viab: kills late stage P. falciparum gametocytes. actives 0.065% (n = 150,000). P. falciparum stage V gametocytes, ATP luminescence, 24 h. inhibition, % at 10.9 µM;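 active means inhibition above the mean plus 3 SD of compounds within the control limits, set per campaign, cut at about 38% in these data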
TNF death inh: blocks TNF-alpha induced death of Jurkat FADD-/- cells. activation (protection from cell death), % at 10 µM. Jurkat FADD-/- TNF necroptosis rescue, ATP luminescence, 24 h; 0 = TNF only, 100 = no-TNF cells. AID 463075. actives 0.068% (n = 220,000);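 active means activation, meaning protection from cell death, of at least 50% relative to plate controls; inactive means activation below 50%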;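 further: necroptosis triggered by 40 ng/mL TNF-alpha added together with compound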
m-calpain inh: blocks pig calpain II enzyme activity; purified calpain II, fluorogenic peptide substrate, 30 min; actives 0.37% (n = 220,000); inhibition, % at 16 µM;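 active means inhibition above about 50%, limit read from the data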
Wee1 degr conf: human Wee1 degradation inhibition, confirmation; actives 4% (n = 1,100); shares compounds with Wee1 stabilizer; activation, % at 5 µM; HeLa Luc-Wee1K328M degradation, luminescence; vehicle 0%, proteasome-blocked wells 100%; in the data active means activation above about 8.9%
A number is an active result; n = inactive; x = no result given. A selection: hits, their analogues and other compounds. The true share with any hit is near 2.1%.

SMILES	RBBP9 inh	Wee1 stabilizer	zVAD death inh	Pf gamet viab	TNF death inh	m-calpain inh	Wee1 degr conf
COc1ccc(CC(=O)O/N=C(\N)c2ccccn2)cc1	n	16	n	n	n	n	n
CC(C)C(=O)Nc1nnc(SCC(=O)NCc2ccc3c(c2)OCO3)s1	n	12	n	x	n	n	n
CC(=O)Nc1ccc(C(O)(C(F)(F)F)C(F)(F)F)cc1	n	12	n	n	n	n	n
c1ccn2c(CNc3ncnc4sccc34)nnc2c1	n	n	n	x	n	n	x
CC1(C)CC(=O)C(N=Nc2cccc(S(=O)(=O)N3CCOCC3)c2)=C(O)C1	n	n	n	n	n	n	x
Oc1nc(Nc2cccc(Cl)c2)sc1/C=C1\C=Nc2ccccc21	n	n	n	n	n	n	x
COc1cc(C(C)=O)ccc1OC(=O)c1cc2cccc(OC)c2oc1=O	n	53	n	n	n	n	n
CCCCc1ccc(NC(=O)N2CCNC(=O)C2CC(=O)Nc2ccsc2C(=O)OC)cc1 (stereo not drawn)	n	n	n	n	n	n	x
CCOC(=O)N1CCN(C(=O)c2cc(-c3ccc(OCC)cc3)nc3ccccc23)CC1	n	12	n	x	n	n	22
COc1ccc(NC(=O)CSC2=C(C#N)C(c3ccco3)C3=C(CCCC3=O)N2)c(OC)c1 (stereo not drawn)	n	n	n	x	n	n	x
NS(=O)(=O)c1ccc(CCNC(=O)CSc2nc3ccsc3c(=O)n2C2CC2)cc1	n	n	n	n	n	n	x
O=C(CSc1ccc(F)cc1)NC1CCCCC1	n	12	n	n	n	n	n
COc1ccc(C(=O)CSc2n[nH]c(=O)[nH]c2=O)cc1	n	n	n	x	n	n	x
Cc1cc(/C=C2\SC(=S)NC2=O)c(C)n1-c1ccccc1	n	15	n	n	n	n	n
CCN(CC)CCn1c(SCC(=O)Nc2cccc(OC)c2)nc2c(sc3ccccc32)c1=O	n	12	n	n	n	n	n
O=C(NCCN1CCOCC1)c1ccncc1	n	12	n	x	n	n	n
CN(C)c1ccc(NC(=O)COC(=O)c2cc(=O)c3ccccc3o2)cc1	n	n	x	n	n	n	x
CN1/C(=C\C(=O)COC(=O)CNC(=O)c2ccccc2F)C(C)(C)c2ccccc21	n	23	n	n	n	n	n
O=C(Nc1nc(-c2ccccn2)cs1)c1ccc2c(c1)OCCO2	n	31	n	x	n	n	n
Cc1ccsc1/C=N\NC(=O)c1cc(C(C)(C)C)[nH]n1	n	44	n	n	n	n	n
O=C1C(=O)N(Cc2ccccc2)C(=O)N1CCN1C(=O)c2ccccc2C1=O	n	n	n	x	n	n	x
CCOC(=O)C1(CC2CCCCO2)CCN(C(=O)Nc2ccccc2SC)CC1 (stereo not drawn)	n	12	n	x	n	n	n
CCN1C(=NCCc2c[nH]c3ccccc23)N[C@@H](c2ccccc2)[C@H](C(=O)OC)[C@H]1C	x	x	x	n	x	x	x
CCOc1ccc(-c2cc(C(=O)NN3CCN(C)CC3)c3cc(Cl)ccc3n2)cc1	n	11	n	n	n	n	n
CCOc1ccc2nc(-c3ccc(OC)c(OC)c3)cc(C(=O)O)c2c1	n	n	n	x	n	n	x
SMILES	RBBP9 inh	Wee1 stabilizer	zVAD death inh	Pf gamet viab	TNF death inh	m-calpain inh	Wee1 degr conf
O=[N+]([O-])c1ccc(Sc2cccc3cccnc23)c([N+](=O)[O-])c1	n	16	n	x	n	n	n
NC(Cc1c[nH]c2ccccc12)C(=O)NCc1ccccc1 (stereo not drawn)	x	x	x	n	x	x	x
COc1ccc(C(=O)N(Cc2nc(-c3ccc(C)cc3)no2)C2CCCCC2)cc1OC	n	n	n	x	n	n	x
O=C(CSc1nc2ccccc2c(=O)n1-c1ccc(F)cc1)Nc1ccc(Cl)c(S(=O)(=O)N2CCOCC2)c1	n	14	x	n	n	n	n
COc1ccc2c(c1)c(=O)cc(-c1ccccc1)n2C	n	11	n	x	n	n	n
CCOc1cc(C=O)cc(Br)c1OCC(N)=O	n	n	n	x	n	n	x
CCOc1ccc(-c2cc(C(=O)N3CCN(C)CC3)c3ccccc3n2)cc1	n	17	n	n	n	n	n
O=C(c1ccc(F)cc1Cl)N(c1ccccn1)C1CCCCC1	n	n	n	x	n	n	x
CC(Sc1ncnc2ccccc12)C(=O)Nc1ccc2c(c1)OCCO2 (stereo not drawn)	n	n	n	n	n	n	x
Cc1ccc(N2CCN(C(=O)N3CCOCC3)CC2)cc1C	n	12	n	n	n	n	n
CC1(C)Cc2nc3sc4c(SCC(=O)NCc5ccccc5)ncnc4c3cc2CO1	n	13	n	x	n	n	n
Cc1ccc(N(C(=O)Cn2nnc(-c3ccccc3)n2)C(C(=O)NC2CCCCC2)c2ccccn2)cc1C (stereo not drawn)	n	n	n	x	n	n	x
O=C(OCC(=O)N1CCCCCC1)c1ccc(Cl)c(S(=O)(=O)N2CCCC2)c1	n	n	n	n	n	n	x
C[C@@H]1C=C(C(=O)N2CCOCC2)O[C@H](OCc2ccc(CO)cc2)C1	n	n	n	n	n	n	x
CC(=O)N1CCc2cc(N=NC3=C(O)CC(C)(C)CC3=O)ccc21	n	17	n	n	n	n	n
CN1CCN(C2=CC(=O)OC23CCCCC3)CC1	n	n	n	n	n	n	x
O=C(NC(=S)N(CCO)Cc1ccccc1)c1cc(Br)ccc1Cl	n	11	n	x	n	n	n
O=C(N=Nc1c(O)[nH]c2ccc(Br)cc12)c1ccccc1-n1cccc1	n	12	n	x	n	n	21
O=C1COc2ccccc2CN1	n	n	n	n	n	n	x
CN(Cc1ccsc1)C(=O)CCc1nnc(CCCc2ccccc2)o1	n	11	n	n	n	n	n
Cc1ccc2cc(CCNC(=O)C(C)C)c(=O)[nH]c2c1C	n	n	n	x	n	n	x
NC(=O)c1ccc(NC(=O)CCC(=O)N2CCN(S(=O)(=O)c3ccc(Cl)cc3)CC2)cc1	n	n	n	n	n	n	x
C=CCn1c(SCC(=O)Nc2cc(NC(C)=O)ccc2OC)nnc1-c1ccccn1	n	12	n	n	n	n	n
COc1ccc(/C=C/C(=O)c2ccccn2)cc1	n	12	n	n	n	n	n
Cc1cc(C)nc(NC(=O)c2ccc(Cl)cc2)n1	n	17	n	n	n	n	n
SMILES	RBBP9 inh	Wee1 stabilizer	zVAD death inh	Pf gamet viab	TNF death inh	m-calpain inh	Wee1 degr conf
COc1ccccc1C1SCCN1S(C)(=O)=O (stereo not drawn)	n	21	n	x	n	n	n
O=C(NNc1nc2cc3c(cc2s1)OCO3)c1cccc(F)c1	n	n	x	x	n	n	x
COc1ccc(N2C(=O)c3ccccc3S2(=O)=O)cc1	n	n	n	n	n	n	x
COc1ccc(NC(=O)c2nn(C34CC5CC(CC(C5)C3)C4)cc2[N+](=O)[O-])cc1	n	11	n	n	n	n	n
CC1CCCCN1C(=O)Cn1c(=O)n(-c2ccc(F)cc2)c(=O)c2sccc21 (stereo not drawn)	n	11	n	n	n	n	n
Cc1cc(C)nc(N(C#N)Cc2cccc(Cl)c2)n1	n	n	n	x	n	n	x
